# Measured values from ChEMBL document CHEMBL3045565, “Microwave synthesis, characterization and bio-efficacy evaluation of novel chalcone based 6-carbethoxy-2-cyclohexen-1-one and 2H-indazol-3-ol derivatives” (Eur J Med Chem, 2013).
# Key:
# Assay type in all cases: functional
# Xanthomonas oryzae [1] = assay: Antibacterial activity against Xanthomonas oryzae ITCC B-47 assessed as as growth inhibition at 25 ug/disk after 24 hr by disk diffusion method; conditions: ITCC B-47, 24 h, read-out: DIZ
# Bacillus thuringiensis [2] = assay: Antibacterial activity against Bacillus thuringiensis MTCC 6941 assessed as growth inhibition at 25 ug/disk after 24 hr by disk diffusion method; conditions: MTCC 6941, 24 h, read-out: DIZ
# Dickeya chrysanthemi [3] = assay: Antibacterial activity against Erwinia chrysanthemi ITCC B-40 assessed as as growth inhibition at 25 ug/disk after 24 hr by disk diffusion method; conditions: ITCC B-40, 24 h, read-out: DIZ
# Staphylococcus aureus [4] = assay: Antibacterial activity against Staphylococcus aureus MTCC 3160 assessed as growth inhibition at 25 ug/disk after 24 hr by disk diffusion method; conditions: MTCC 3160, 24 h, read-out: DIZ
# Bacillus pumilus [5] = assay: Antibacterial activity against Bacillus pumilus MTCC 2466 assessed as growth inhibition at 25 ug/disk after 24 hr by disk diffusion method; conditions: MTCC 2466, 24 h, read-out: DIZ
# Pseudomonas aeruginosa [6] = assay: Antibacterial activity against Pseudomonas aeruginosa MTCC 2581 assessed as growth inhibition at 25 ug/disk after 24 hr by disk diffusion method; conditions: MTCC 2581, 24 h, read-out: DIZ
# Klebsiella pneumoniae [7] = assay: Antibacterial activity against Klebsiella pneumoniae MTCC 7028 assessed as growth inhibition at 25 ug/disk after 24 hr by disk diffusion method; conditions: MTCC 7028, 24 h, read-out: DIZ
# [8] = tested on: Radical scavenging activity; assay: Antioxidant activity assessed as DPPH free radical scavenging activity at 80 ug/mL after 20 min by UV-Vis spectrophotometric analysis
# Method in brief: (§1)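 DPPH radical scavenging: samples were held at room temperature for 20 min in the dark, and absorbance was read at 517 nm. The control contained DMSO without compound, and methanol was used for baseline correction. Scavenging percentage was calculated from the absorbances.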
# Klebsiella pneumoniae [9] = assay: Antibacterial activity against Klebsiella pneumoniae MTCC 7028 assessed as growth inhibition at 100 ug/disk after 24 hr by disk diffusion method; conditions: MTCC 7028, 24 h, read-out: DIZ
# Method in brief: (§2)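 Disk diffusion on nutrient agar. Strains kept on NA slants at 37 °C and subcultured in nutrient broth before testing. A log-phase culture was spread on solidified medium, and sterile disks were loaded with compound from DMSO stock. DMSO served as control, with commercial antibiotics for reference. Plates ran 24 h at 37 °C, and inhibition zones (mm) were read in quadruplicate.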
# [10] = tested on: Radical scavenging activity; assay: Antioxidant activity assessed as DPPH free radical scavenging activity after 20 min by UV-Vis spectrophotometric analysis; set-up: concentration or dose not given beside the values; method in brief: as §1
# [11] = tested on: Radical scavenging activity; assay: Antioxidant activity assessed as DPPH free radical scavenging activity at 500 ug/mL after 20 min by UV-Vis spectrophotometric analysis; method in brief: as §1
# Xanthomonas oryzae [12] = assay: Antibacterial activity against Xanthomonas oryzae ITCC B-47 assessed as as growth inhibition at 100 ug/disk after 24 hr by disk diffusion method; conditions: ITCC B-47, 24 h, read-out: DIZ
# [13] = tested on: Radical scavenging activity; assay: Antioxidant activity assessed as DPPH free radical scavenging activity at 400 ug/mL after 20 min by UV-Vis spectrophotometric analysis; method in brief: as §1
# [14] = tested on: Radical scavenging activity; assay: Antioxidant activity assessed as DPPH free radical scavenging activity at 60 ug/mL after 20 min by UV-Vis spectrophotometric analysis; method in brief: as §1
# Bacillus pumilus [15] = assay: Antibacterial activity against Bacillus pumilus MTCC 2466 assessed as growth inhibition at 100 ug/disk after 24 hr by disk diffusion method; conditions: MTCC 2466, 24 h, read-out: DIZ; method in brief: as §2
# Rhizoctonia solani = assay: Antifungal activity against Rhizoctonia solani ITCC 5563 by food poisoning method
# Method in brief: (§3)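 Poisoned food technique on PDA at several concentrations. A 5 mm mycelial plug from the growing edge of a 2-week-old colony was placed inoculum-side down at the plate centre. Plates incubated at 27 °C until control growth was nearly complete. Colony diameter measured, percent inhibition calculated against control, LC50 derived. Four replicates per treatment.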
# [16] = tested on: Radical scavenging activity; assay: Antioxidant activity assessed as DPPH free radical scavenging activity at 200 ug/mL after 20 min by UV-Vis spectrophotometric analysis; method in brief: as §1
# [17] = tested on: Radical scavenging activity; assay: Antioxidant activity assessed as DPPH free radical scavenging activity at 20 ug/mL after 20 min by UV-Vis spectrophotometric analysis; method in brief: as §1
# Staphylococcus aureus [18] = assay: Antibacterial activity against Staphylococcus aureus MTCC 3160 assessed as growth inhibition at 100 ug/disk after 24 hr by disk diffusion method; conditions: MTCC 3160, 24 h, read-out: DIZ; method in brief: as §2
# Klebsiella pneumoniae [19] = assay: Antibacterial activity against Klebsiella pneumoniae MTCC 7028 assessed as growth inhibition after 24 hr by broth dilution method; conditions: MTCC 7028, 24 h
# Method in brief: (§4)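 Broth dilution, with streptomycin as the standard. MIC was taken as the lowest concentration giving more than 90% bacterial inhibition.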
# [20] = tested on: Radical scavenging activity; assay: Antioxidant activity assessed as DPPH free radical scavenging activity at 40 ug/mL after 20 min by UV-Vis spectrophotometric analysis; method in brief: as §1
# [21] = tested on: Radical scavenging activity; assay: Antioxidant activity assessed as DPPH free radical scavenging activity at 100 ug/mL after 20 min by UV-Vis spectrophotometric analysis; method in brief: as §1
# [22] = tested on: Radical scavenging activity; assay: Antioxidant activity assessed as DPPH free radical scavenging activity at 10 ug/mL after 20 min by UV-Vis spectrophotometric analysis; method in brief: as §1
# Dickeya chrysanthemi [23] = assay: Antibacterial activity against Erwinia chrysanthemi ITCC B-40 assessed as as growth inhibition at 100 ug/disk after 24 hr by disk diffusion method; conditions: ITCC B-40, 24 h, read-out: DIZ; method in brief: as §2
# [24] = tested on: Radical scavenging activity; assay: Antioxidant activity assessed as DPPH free radical scavenging activity at 300 ug/mL after 20 min by UV-Vis spectrophotometric analysis; method in brief: as §1
# Athelia rolfsii = assay: Antifungal activity against Athelia rolfsii ITCC 6181 by food poisoning method; conditions: Agroathelia rolfsii; method in brief: as §3
# Pseudomonas aeruginosa [25] = assay: Antibacterial activity against Pseudomonas aeruginosa MTCC 2581 assessed as growth inhibition at 100 ug/disk after 24 hr by disk diffusion method; conditions: MTCC 2581, 24 h, read-out: DIZ; method in brief: as §2
# Bacillus thuringiensis [26] = assay: Antibacterial activity against Bacillus thuringiensis MTCC 6941 assessed as growth inhibition at 100 ug/disk after 24 hr by disk diffusion method; conditions: MTCC 6941, 24 h, read-out: DIZ; method in brief: as §2
# Dickeya chrysanthemi [27] = assay: Antibacterial activity against Erwinia chrysanthemi ITCC B-40 assessed as as growth inhibition after 24 hr by broth dilution method; conditions: ITCC B-40, 24 h; method in brief: as §4
SMILES,Activity [8] [%],zone of inhibition at 100 µg/disc (Klebsiella pneumoniae [9]) [mm],Activity [10] [%],IC50 [10] [µg/mL],Activity [11] [%],zone of inhibition at 100 µg/disc (Xanthomonas oryzae [12]) [mm],Activity [13] [%],Activity [14] [%],zone of inhibition at 100 µg/disc (Bacillus pumilus [15]) [mm],LC50 (Rhizoctonia solani) [µg/mL],Activity [16] [%],Activity [17] [%],zone of inhibition at 100 µg/disc (Staphylococcus aureus [18]) [mm],Activity [20] [%],Activity [21] [%],Activity [22] [%],zone of inhibition at 100 µg/disc (Dickeya chrysanthemi [23]) [mm],LC50 (Athelia rolfsii) [µg/mL],zone of inhibition at 100 µg/disc (Pseudomonas aeruginosa [25]) [mm],zone of inhibition at 100 µg/disc (Bacillus thuringiensis [26]) [mm],further results
NC[C@H]1O[C@H](O[C@H]2[C@H](O)[C@@H](O[C@H]3O[C@H](CO)[C@@H](O)[C@H](N)[C@H]3O)[C@H](N)C[C@@H]2N)[C@H](O)[C@@H](O)[C@@H]1O [KANAMYCIN],–,–,–,–,–,–,–,–,–,–,–,–,–,–,–,–,–,–,–,–,zone of inhibition at 25 µg/disc (Xanthomonas oryzae [1]): 0 mm; zone of inhibition at 25 µg/disc (Bacillus thuringiensis [2]): 15 mm; zone of inhibition at 25 µg/disc (Dickeya chrysanthemi [3]): 0 mm; zone of inhibition at 25 µg/disc (Staphylococcus aureus [4]): 10 mm; zone of inhibition at 25 µg/disc (Bacillus pumilus [5]): 0 mm; zone of inhibition at 25 µg/disc (Pseudomonas aeruginosa [6]): 0 mm; zone of inhibition at 25 µg/disc (Klebsiella pneumoniae [7]): 15 mm
O=c1[nH][nH]c2c1C(c1ccccc1)CC(c1ccc(F)cc1)=C2 (stereo unspecified),89,15,70.5,23.71,90.8,0,90.8,86.9,0,669,92.2,30.4,0,70.5,91,23.5,0,912,0,0,MIC (Klebsiella pneumoniae [19]): 24.7 µg/mL; Activity [24]: 90.7%
COc1ccc(C2CC(c3ccc4c(c3)OCO4)=Cc3n[nH]c(O)c32)cc1 (stereo unspecified),89.5,0,56.1,25.2,90.1,0,89.9,84.2,0,643,91.9,30.4,0,56.1,90.7,19,0,897,0,0,Activity [24]: 89.8%
CCOC(=O)C1C(=O)C=C(c2ccc(Cl)cc2)CC1c1ccc(OC)cc1 (stereo unspecified),–,0,4.74,–,–,0,–,–,0,58,–,–,0,–,–,–,15,372,0,0,MIC (Dickeya chrysanthemi [27]): 73.6 µg/mL
CN[C@@H]1[C@H](O[C@H]2[C@H](O[C@H]3[C@H](O)[C@@H](O)[C@H](N=C(N)N)[C@@H](O)[C@@H]3N=C(N)N)O[C@@H](C)[C@]2(O)C=O)O[C@@H](CO)[C@H](O)[C@H]1O [STREPTOMYCIN],–,–,–,–,–,–,–,–,–,–,–,–,–,–,–,–,–,–,–,–,zone of inhibition at 25 µg/disc (Xanthomonas oryzae [1]): 20 mm; zone of inhibition at 25 µg/disc (Bacillus thuringiensis [2]): 20 mm; zone of inhibition at 25 µg/disc (Dickeya chrysanthemi [3]): 20 mm; MIC (Klebsiella pneumoniae [19]): 3.1 µg/mL; MIC (Dickeya chrysanthemi [27]): 4.6 µg/mL; zone of inhibition at 25 µg/disc (Staphylococcus aureus [4]): 20 mm; zone of inhibition at 25 µg/disc (Bacillus pumilus [5]): 15 mm; zone of inhibition at 25 µg/disc (Pseudomonas aeruginosa [6]): 20 mm; zone of inhibition at 25 µg/disc (Klebsiella pneumoniae [7]): 20 mm
Cc1ccc(C2CC(c3ccccc3)=Cc3n[nH]c(O)c32)cc1 (stereo unspecified),36.4,0,18.2,106.62,85.7,0,85.7,35.1,0,745,69.9,14.5,5,18.2,41.2,9.2,0,922,10,0,Activity [24]: 81.8%
COc1ccc(C2CC(c3ccccc3)=Cc3n[nH]c(O)c32)cc1OC (stereo unspecified),90.9,0,69.9,21.98,90.8,0,90.5,87.6,0,696,91.9,30.2,0,69.9,91.8,18.1,0,817,5,0,Activity [24]: 91.9%
CCOC(=O)C1C(=O)C=C(c2ccccc2)CC1c1ccc(OC)cc1 (stereo unspecified),–,0,2.69,–,–,0,–,–,0,116,–,–,0,–,–,–,15,347,0,0,MIC (Dickeya chrysanthemi [27]): 5.9 µg/mL
COc1cc(C2CC(c3ccc(C)cc3)=Cc3n[nH]c(O)c32)cc(OC)c1OC (stereo unspecified),89.9,0,56.9,29.7,90.6,0,90.3,79.3,0,738,91.8,26.4,0,56.9,90.8,15,0,1170,0,0,Activity [24]: 90.2%
CC1(C)S[C@@H]2[C@H](NC(=O)[C@H](N)c3ccccc3)C(=O)N2[C@H]1C(=O)O [AMPICILLIN],–,–,–,–,–,–,–,–,–,–,–,–,–,–,–,–,–,–,–,–,zone of inhibition at 25 µg/disc (Xanthomonas oryzae [1]): 5 mm; zone of inhibition at 25 µg/disc (Bacillus thuringiensis [2]): 0 mm; zone of inhibition at 25 µg/disc (Dickeya chrysanthemi [3]): 20 mm; zone of inhibition at 25 µg/disc (Staphylococcus aureus [4]): 10 mm; zone of inhibition at 25 µg/disc (Bacillus pumilus [5]): 20 mm; zone of inhibition at 25 µg/disc (Pseudomonas aeruginosa [6]): 10 mm; zone of inhibition at 25 µg/disc (Klebsiella pneumoniae [7]): 10 mm
